Drawing on ChEMBL document CHEMBL3414529, “Discovery and optimization of novel dual dithiocarbamates as potent anticancer agents” (Eur J Med Chem, 2015), this text covers IC50 for 28 molecules.

The nature of assay [1]: Antiproliferative activity against human H460 cells assessed as inhibition of cell growth after 72 hrs by MTT method. Type of assay: functional, cell-based. To be noted: NCI-H460, 72 h. In short, it runs like this: (§1)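 Tumor cells seeded in 100 µL suspension, 24 h preincubation at 37 °C, 5% CO2. Serial dilutions of compound then added for 72 h; DMSO controls at 0.5% final. Surviving cells quantified by MTT, OD read at 492/620 nm. IC50 is the concentration giving 50% growth inhibition, taken from dose-response curves of a triplicate experiment.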
For orientation: Tetrazolium assays rely on reduction of a dye to a coloured formazan, in cell work by metabolically active cells.

A further assay has as its system MDA-MB-453. The assay is described as follows: Antiproliferative activity against human MDA-MB-453 cells assessed as inhibition of cell growth after 72 hrs by MTT method. Type of assay: functional, cell-based. To be noted: MDA-MB-453, 72 h. Put shortly:
as §1

Assay [2] can be described thus: Antiproliferative activity against human PC3 cells assessed as inhibition of cell growth after 72 hrs by MTT method. Format: functional, cell-based. Conditions: PC-3, 72 h. In short, it runs like this:
as §1

Assay [3] can be described thus: Antiproliferative activity against human COLO205 cells assessed as inhibition of cell growth after 72 hrs by MTT method. Type of assay: functional, cell-based. Conditions: COLO 205, 72 h. In short, it runs like this:
as §1

The test system of the next assay is SW480. The assay is described as follows: Antiproliferative activity against human SW480 cells assessed as inhibition of cell growth after 72 hrs by MTT method. Conditions: SW480, 72 h. Type of assay: functional, cell-based. In short, it runs like this:
as §1

The test system of a further assay is NCI-H522. Put plainly: Antiproliferative activity against human NCI-H522 cells assessed as inhibition of cell growth after 72 hrs by MTT method. Type of assay: functional, cell-based. Conditions: NCI-H522, 72 h. Put shortly: as §1
The nature of assay [4]: Antiproliferative activity against human H1299 cells assessed as inhibition of cell growth after 72 hrs by MTT method. Conditions: NCI-H1299, 72 h. Type of assay: functional, cell-based. Put shortly: as §1
The subject of another assay is HEK293. The assay is described as follows: Antiproliferative activity against human HEK293 cells assessed as inhibition of cell growth after 72 hrs by Alamar Blue method. Conditions: HEK293, 72 h. Type of assay: cell-based. Put shortly:
(§2)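 Non-tumor cells seeded at 3.5 × 10³ cells/mL, 100 µL each, preincubated 24 h at 37 °C, 5% CO2. Serial dilutions then added for 72 h; DMSO controls at 0.5% final. Surviving cells measured by Alamar Blue, OD read at 492/620 nm. IC50 from a triplicate experiment.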
(In general: Alamar Blue is a resazurin reagent that responds to reducing activity.)

The next assay has as its system HepG2. Put plainly: Antiproliferative activity against human HepG2 cells assessed as inhibition of cell growth after 72 hrs by MTT method. To be noted: HepG2, 72 h. Format: functional, cell-based. In short, it runs like this: as §1
Assay [5] in a line: Antiproliferative activity against human LO2 cells assessed as inhibition of cell growth after 72 hrs by Alamar Blue method. Format: cell-based. Conditions: L02, 72 h. In short, it runs like this: as §2
A further assay concerns A-375. The assay is described as follows: Antiproliferative activity against human A375 cells assessed as inhibition of cell growth after 72 hrs by MTT method. Format: functional, cell-based. To be noted: A-375, 72 h. In short, it runs like this: as §1
In a further assay the test system is MCF7. Put plainly: Antiproliferative activity against human MCF7 cells assessed as inhibition of cell growth after 72 hrs by MTT method. Type of assay: functional, cell-based. Conditions: MCF7, 72 h. In short, it runs like this: as §1

Take `CN(C)C(=S)SCC(CSC(=S)N(C)C)C(=O)c1ccccc1`: in [1], the 50% inhibitory concentration (IC50) – broadly, the concentration that gives 50% inhibition – was found to be 1.93 µM. Turning to `CN(C)C(=S)SCC(CSC(=S)N(C)C)C(=O)c1ccc(F)cc1`, the IC50 in assay [1] was 1.21 µM.

Regarding `CN(C)C(=S)SCC(CSC(=S)N(C)C)C(=O)c1ccccc1F`, in [1], the IC50 was 0.92 µM. In the case of `COc1ccccc1C(=O)C(CSC(=S)N(C)C)CSC(=S)N(C)C`, the IC50 in [1] came out at 0.81 µM. As for `COc1cccc(C(=O)C(CSC(=S)N(C)C)CSC(=S)N(C)C)c1`, in assay [1], the half-maximal inhibitory concentration (IC50) was 1.24 µM. Same read-out and setting: with `CN(C)C(=S)SCC(CSC(=S)N(C)C)C(=O)c1ccc(OCc2ccccc2)cc1` the figure was 9.77 µM. For `CN(C)C(=S)SCC(CSC(=S)N(C)C)C(=O)c1ccc(O)cc1`, in [1], the IC50 worked out at 30 µM. With `CN(C)C(=S)SCC(CSC(=S)N(C)C)C(=O)c1cccnc1`, in assay [1], the half-maximal inhibitory concentration (IC50) was determined as 0.87 µM. For the molecule `CN(C)C(=S)SCC(CSC(=S)N(C)C)C(=O)c1nccs1`, the IC50 in assay [1] worked out at 0.84 µM. Turning to `CN(C)C(=S)SCC(CSC(=S)N(C)C)C(=O)c1ccc[nH]1`, the IC50 in assay [1] stood at 97.3 µM. Still for that read-out and setting: with `CN(C)C(=S)SCC(CSC(=S)N(C)C)C(=O)c1cc2ccccc2oc1=O` the figure was 0.66 µM; with `CN(C)C(=S)SCC(CSC(=S)N(C)C)C(=O)c1csc2ccccc12`, 0.85 µM.

Turning to `CN(C)C(=S)SCC(CSC(=S)N(C)C)C(=O)c1cnc2ccccc2c1`, the IC50 with MDA-MB-453 turned out to be 0.162 µM; in [2] it was 0.431 µM; in assay [3], 0.325 µM; in the assay with SW480, 6.35 µM; in the assay with NCI-H522, 0.139 µM; in assay [4], 0.622 µM. For the same molecule, the half-maximal inhibitory concentration (IC50) with HEK293 is 10.8 µM; with HepG2 it was 0.054 µM; in assay [5] it was 13.1 µM; in the assay with A-375 it was 0.439 µM; in the assay on MCF7, 0.023 µM; in [1] it was 0.476 µM.

With `CN(C)C(=S)SCC(CSC(=S)N(C)C)C(=O)c1ccc2c(c1)ncn2-c1ccccc1`, the half-inhibitory concentration (IC50) in assay [1] was found to be 2.2 µM. For the molecule `CN(C)C(=S)SCC(CSC(=S)N(C)C)C(=O)c1cnn2ccccc12`, in assay [1], the IC50 is 31.5 µM. The same measure, in the same setting: with `CN(C)C(=S)SCC(CSC(=S)N(C)C)C(=O)c1c(-c2ccccc2)nn2ccccc12` the figure was 4.09 µM. `CN(C)C(=S)SCC(CSC(=S)N(C)C)C(=O)c1cnn2ncccc12`: the IC50 in assay [1] turned out to be 4.55 µM. As for `CN(C)C(=S)SCC(CSC(=S)N(C)C)C(=O)c1c(-c2ccccc2)nn2ncccc12`, the IC50 in [1] stood at 58.2 µM.

As to `CN(C)C(=S)SCC(CSC(=S)N(C)C)C(=O)c1cnc2ccccn12`, the half-inhibitory concentration (IC50) in [1] came to 13 µM.

Take `Cc1nc2ccccn2c1C(=O)C(CSC(=S)N(C)C)CSC(=S)N(C)C`: the half-inhibitory concentration (IC50) in assay [1] came out at 151 µM. Consider `CC(=O)C(CSC(=S)N(C)C)CSC(=S)N(C)C`, for which the concentration for half-maximal inhibition (IC50) in assay [1] came out at 0.89 µM. On the same count and under the same terms, with `CCN(CC)C(=S)SCC(CSC(=S)N(CC)CC)C(=O)c1cnc2ccccc2c1` the figure was 5.16 µM. With `CN1CCN(C(=S)SCC(CSC(=S)N2CCN(C)CC2)C(=O)c2cnc3ccccc3c2)CC1`, the half-maximal inhibitory concentration (IC50) in assay [1] was 2.51 µM. With `O=C(c1cnc2ccccc2c1)C(CSC(=S)N1CCOCC1)CSC(=S)N1CCOCC1`, the IC50 in assay [1] is 0.58 µM. On the same count and under the same terms, with `O=C(c1cnc2ccccc2c1)C(CSC(=S)N1CCCC1)CSC(=S)N1CCCC1` the figure was 0.79 µM. Still for that read-out and setting: with `O=C(c1cnc2ccccc2c1)C(CSC(=S)N1CCCCC1)CSC(=S)N1CCCCC1` the figure was 4.65 µM; with `O=C(c1cnc2ccccc2c1)C(CSC(=S)N1CCSCC1)CSC(=S)N1CCSCC1`, 125 µM. Regarding `CN(Cc1cccnc1)C(=S)SCC(CSC(=S)N(C)Cc1cccnc1)C(=O)c1cnc2ccccc2c1`, the IC50 in assay [1] was found to be 1 µM.
